Experimental data reported in ChEMBL document CHEMBL1641579, “Synthesis and biological evaluation of 7-substituted-1-(3-bromophenylamino)isoquinoline-4-carbonitriles as inhibitors of myosin light chain kinase and epidermal growth factor receptor” (Bioorg Med Chem, 2011).

Legend:
[1] = target: Myosin light chain kinase, smooth muscle (Homo sapiens, UniProt Q15746); test: Inhibition of MLCK by HTRF assay
[2] = target: T1, Dual specificity tyrosine-phosphorylation-regulated kinase 2 (Homo sapiens) (UniProt Q92630); test: Inhibition of DYRK2 assessed as residual activity at 10 uM
T1 sequence (whole entry): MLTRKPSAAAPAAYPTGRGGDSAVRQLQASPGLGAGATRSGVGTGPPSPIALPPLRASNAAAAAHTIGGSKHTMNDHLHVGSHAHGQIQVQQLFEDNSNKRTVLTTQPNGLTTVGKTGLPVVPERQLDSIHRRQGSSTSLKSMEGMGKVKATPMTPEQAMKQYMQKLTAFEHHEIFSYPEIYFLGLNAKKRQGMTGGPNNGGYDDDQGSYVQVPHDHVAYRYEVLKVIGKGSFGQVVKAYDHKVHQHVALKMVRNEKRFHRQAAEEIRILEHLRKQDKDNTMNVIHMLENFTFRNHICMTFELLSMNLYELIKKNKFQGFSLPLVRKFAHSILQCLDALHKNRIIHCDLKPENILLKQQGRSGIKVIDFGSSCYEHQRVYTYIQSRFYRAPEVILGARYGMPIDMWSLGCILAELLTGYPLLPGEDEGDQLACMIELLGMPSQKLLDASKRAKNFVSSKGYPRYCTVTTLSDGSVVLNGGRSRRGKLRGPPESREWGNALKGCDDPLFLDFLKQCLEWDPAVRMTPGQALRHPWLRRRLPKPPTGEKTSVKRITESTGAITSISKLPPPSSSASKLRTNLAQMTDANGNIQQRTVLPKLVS
Outline: (§1)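 Kinase panel screen run as a radioactive activity assay at single compound concentration. Score reported as percent activity remaining relative to DMSO controls (100%).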

[3] = target: Tyrosine-protein kinase BTK (Homo sapiens) (UniProt Q06187); test: Inhibition of BTK assessed as residual activity at 10 uM; outline: as §1
[4] = target: Dual specificity tyrosine-phosphorylation-regulated kinase 1A (Homo sapiens) (UniProt Q13627); test: Inhibition of DYRK1A assessed as residual activity at 10 uM; outline: as §1
[5] = target: T2, Eukaryotic elongation factor 2 kinase (Homo sapiens) (UniProt O00418); test: Inhibition of EF2K assessed as residual activity at 10 uM; outline: as §1
T2 sequence (whole entry): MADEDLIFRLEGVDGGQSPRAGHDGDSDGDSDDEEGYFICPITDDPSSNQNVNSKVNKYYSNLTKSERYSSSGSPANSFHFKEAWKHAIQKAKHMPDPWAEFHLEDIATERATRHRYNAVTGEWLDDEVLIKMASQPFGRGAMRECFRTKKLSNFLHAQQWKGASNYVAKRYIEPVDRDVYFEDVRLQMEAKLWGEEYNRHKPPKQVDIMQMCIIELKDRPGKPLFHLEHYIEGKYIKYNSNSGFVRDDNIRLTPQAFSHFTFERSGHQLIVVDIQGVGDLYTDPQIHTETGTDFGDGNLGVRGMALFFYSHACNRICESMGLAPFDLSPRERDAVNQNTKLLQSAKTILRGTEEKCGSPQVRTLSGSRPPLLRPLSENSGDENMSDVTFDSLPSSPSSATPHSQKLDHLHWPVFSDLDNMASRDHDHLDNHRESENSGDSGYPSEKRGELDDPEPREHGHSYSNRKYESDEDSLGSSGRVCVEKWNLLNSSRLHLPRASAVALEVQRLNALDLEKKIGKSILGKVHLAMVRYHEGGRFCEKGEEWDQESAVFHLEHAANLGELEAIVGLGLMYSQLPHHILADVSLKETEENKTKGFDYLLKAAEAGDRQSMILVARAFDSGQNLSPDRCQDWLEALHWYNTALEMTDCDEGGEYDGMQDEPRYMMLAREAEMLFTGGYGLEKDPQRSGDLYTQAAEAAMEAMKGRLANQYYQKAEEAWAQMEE

[6] = target: Ribosomal protein S6 kinase alpha-5 (Homo sapiens) (UniProt O75582); test: Inhibition of MSK1 assessed as residual activity at 10 uM
Outline: (§2)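 Panel screen by radioactive kinase assay at a single inhibitor concentration. Score is the percent activity remaining relative to DMSO controls (100%).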

[7] = target: Serine/threonine-protein kinase PAK 5 (Homo sapiens) (UniProt Q9P286); test: Inhibition of PAK5 assessed as residual activity at 10 uM; outline: as §2
[8] = target: Serine/threonine-protein kinase PAK 4 (Homo sapiens) (UniProt O96013); test: Inhibition of PAK4 assessed as residual activity at 10 uM; outline: as §2
[9] = target: MAP kinase-activated protein kinase 3 (Homo sapiens) (UniProt Q16644); test: Inhibition of MAPKAPK3 assessed as residual activity at 10 uM; outline: as §1
[10] = target: T3, Serine/threonine-protein kinase TBK1 (Homo sapiens) (UniProt Q9UHD2); test: Inhibition of TBK1 assessed as residual activity at 10 uM; outline: as §2
T3 sequence (whole entry): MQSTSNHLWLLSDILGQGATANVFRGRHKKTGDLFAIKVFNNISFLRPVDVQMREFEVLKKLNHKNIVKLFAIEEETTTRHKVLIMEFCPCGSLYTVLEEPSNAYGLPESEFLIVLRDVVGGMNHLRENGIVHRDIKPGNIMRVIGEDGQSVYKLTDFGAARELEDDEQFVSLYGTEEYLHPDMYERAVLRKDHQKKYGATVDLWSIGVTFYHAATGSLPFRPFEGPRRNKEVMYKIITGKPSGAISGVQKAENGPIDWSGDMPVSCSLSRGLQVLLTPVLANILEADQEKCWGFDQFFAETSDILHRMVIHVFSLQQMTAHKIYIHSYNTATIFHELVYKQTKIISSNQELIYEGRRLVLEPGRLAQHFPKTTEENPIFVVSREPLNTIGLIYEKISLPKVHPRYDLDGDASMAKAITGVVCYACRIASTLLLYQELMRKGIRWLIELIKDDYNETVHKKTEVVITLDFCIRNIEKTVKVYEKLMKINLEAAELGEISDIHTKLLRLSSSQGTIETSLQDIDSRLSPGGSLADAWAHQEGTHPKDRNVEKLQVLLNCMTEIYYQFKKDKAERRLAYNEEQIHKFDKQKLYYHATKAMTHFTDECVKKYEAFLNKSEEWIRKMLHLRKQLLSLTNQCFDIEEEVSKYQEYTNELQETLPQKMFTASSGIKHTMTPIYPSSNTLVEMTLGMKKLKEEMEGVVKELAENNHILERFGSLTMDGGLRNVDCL

[11] = target: Cyclin-dependent kinase 2/cyclin A (Homo sapiens) (UniProt P24941+P20248+P78396); test: Inhibition of CDK2/CyclinA assessed as residual activity at 10 uM; type: protein-complex assay; outline: as §1

Sequence of Ribosomal protein S6 kinase alpha-5 (Homo sapiens) (O75582 whole entry, looked up): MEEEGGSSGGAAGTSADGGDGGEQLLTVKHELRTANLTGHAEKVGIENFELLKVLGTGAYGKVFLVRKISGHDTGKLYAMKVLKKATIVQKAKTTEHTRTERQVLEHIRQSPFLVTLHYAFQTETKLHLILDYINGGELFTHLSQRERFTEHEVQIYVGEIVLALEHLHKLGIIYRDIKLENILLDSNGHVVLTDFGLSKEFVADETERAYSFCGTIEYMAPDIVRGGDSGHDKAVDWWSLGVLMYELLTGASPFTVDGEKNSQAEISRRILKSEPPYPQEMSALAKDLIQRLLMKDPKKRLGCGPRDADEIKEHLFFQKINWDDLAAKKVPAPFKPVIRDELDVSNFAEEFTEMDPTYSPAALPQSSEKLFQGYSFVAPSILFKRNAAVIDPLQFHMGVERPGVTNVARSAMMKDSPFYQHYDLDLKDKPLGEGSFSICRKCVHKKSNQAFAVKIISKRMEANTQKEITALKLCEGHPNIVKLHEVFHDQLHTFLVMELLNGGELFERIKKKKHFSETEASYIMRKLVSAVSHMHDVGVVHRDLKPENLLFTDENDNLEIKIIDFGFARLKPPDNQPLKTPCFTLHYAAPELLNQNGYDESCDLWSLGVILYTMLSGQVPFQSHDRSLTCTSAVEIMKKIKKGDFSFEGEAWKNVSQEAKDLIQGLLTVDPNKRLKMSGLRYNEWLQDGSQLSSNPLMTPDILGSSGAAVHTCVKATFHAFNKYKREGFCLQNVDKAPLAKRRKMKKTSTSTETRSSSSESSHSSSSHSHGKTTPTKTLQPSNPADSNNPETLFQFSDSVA
Sequence of Tyrosine-protein kinase BTK (Homo sapiens) (Q06187 whole entry): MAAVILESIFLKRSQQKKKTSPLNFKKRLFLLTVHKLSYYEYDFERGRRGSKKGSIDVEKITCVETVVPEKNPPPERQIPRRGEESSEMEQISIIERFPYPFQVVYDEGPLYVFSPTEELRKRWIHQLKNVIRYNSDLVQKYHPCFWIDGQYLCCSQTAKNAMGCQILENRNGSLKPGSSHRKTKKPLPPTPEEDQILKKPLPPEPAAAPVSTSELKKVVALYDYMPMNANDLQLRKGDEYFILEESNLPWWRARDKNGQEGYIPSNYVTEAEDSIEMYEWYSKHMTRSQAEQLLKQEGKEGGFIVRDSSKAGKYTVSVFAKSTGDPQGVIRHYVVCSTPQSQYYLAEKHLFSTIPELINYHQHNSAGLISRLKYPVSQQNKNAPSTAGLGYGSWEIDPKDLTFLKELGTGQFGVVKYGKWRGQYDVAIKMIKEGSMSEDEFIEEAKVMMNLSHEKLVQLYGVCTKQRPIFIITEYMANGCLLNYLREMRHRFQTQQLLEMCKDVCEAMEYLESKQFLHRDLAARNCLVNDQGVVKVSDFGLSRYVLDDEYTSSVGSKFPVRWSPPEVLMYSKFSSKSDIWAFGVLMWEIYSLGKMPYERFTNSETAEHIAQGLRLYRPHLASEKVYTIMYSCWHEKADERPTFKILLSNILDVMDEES
Sequence of Serine/threonine-protein kinase PAK 5 (Homo sapiens) (Q9P286 whole entry, looked up): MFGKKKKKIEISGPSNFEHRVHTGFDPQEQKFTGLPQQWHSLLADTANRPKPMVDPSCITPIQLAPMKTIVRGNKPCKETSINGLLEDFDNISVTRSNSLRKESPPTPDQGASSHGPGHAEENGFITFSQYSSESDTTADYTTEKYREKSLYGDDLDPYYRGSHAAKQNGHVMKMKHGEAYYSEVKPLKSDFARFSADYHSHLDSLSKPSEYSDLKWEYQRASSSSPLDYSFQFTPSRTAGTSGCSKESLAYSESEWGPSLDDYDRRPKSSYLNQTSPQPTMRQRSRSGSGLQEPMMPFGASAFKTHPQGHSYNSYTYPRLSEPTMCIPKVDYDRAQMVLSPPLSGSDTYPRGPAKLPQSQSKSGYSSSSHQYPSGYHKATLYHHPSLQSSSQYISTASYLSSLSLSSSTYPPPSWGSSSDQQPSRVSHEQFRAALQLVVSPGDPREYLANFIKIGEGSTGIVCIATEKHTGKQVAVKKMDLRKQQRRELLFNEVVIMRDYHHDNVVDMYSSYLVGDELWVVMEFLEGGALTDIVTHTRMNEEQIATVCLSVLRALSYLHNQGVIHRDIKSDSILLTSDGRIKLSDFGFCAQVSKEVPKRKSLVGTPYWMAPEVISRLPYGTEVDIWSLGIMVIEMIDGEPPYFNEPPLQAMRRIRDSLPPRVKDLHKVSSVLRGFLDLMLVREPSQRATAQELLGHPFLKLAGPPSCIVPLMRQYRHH
Sequence of MAP kinase-activated protein kinase 3 (Homo sapiens) (Q16644 whole entry, looked up): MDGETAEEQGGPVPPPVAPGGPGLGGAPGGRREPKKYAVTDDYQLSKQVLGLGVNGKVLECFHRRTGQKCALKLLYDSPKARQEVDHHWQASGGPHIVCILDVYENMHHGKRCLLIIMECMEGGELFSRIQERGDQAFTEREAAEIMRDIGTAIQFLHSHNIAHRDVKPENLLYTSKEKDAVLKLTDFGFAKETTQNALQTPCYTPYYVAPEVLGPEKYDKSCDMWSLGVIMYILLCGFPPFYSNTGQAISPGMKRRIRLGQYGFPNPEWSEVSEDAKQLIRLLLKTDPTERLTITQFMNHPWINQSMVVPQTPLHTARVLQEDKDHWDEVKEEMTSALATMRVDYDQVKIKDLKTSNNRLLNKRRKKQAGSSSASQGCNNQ
Sequence of Serine/threonine-protein kinase PAK 4 (Homo sapiens) (O96013 whole entry, looked up): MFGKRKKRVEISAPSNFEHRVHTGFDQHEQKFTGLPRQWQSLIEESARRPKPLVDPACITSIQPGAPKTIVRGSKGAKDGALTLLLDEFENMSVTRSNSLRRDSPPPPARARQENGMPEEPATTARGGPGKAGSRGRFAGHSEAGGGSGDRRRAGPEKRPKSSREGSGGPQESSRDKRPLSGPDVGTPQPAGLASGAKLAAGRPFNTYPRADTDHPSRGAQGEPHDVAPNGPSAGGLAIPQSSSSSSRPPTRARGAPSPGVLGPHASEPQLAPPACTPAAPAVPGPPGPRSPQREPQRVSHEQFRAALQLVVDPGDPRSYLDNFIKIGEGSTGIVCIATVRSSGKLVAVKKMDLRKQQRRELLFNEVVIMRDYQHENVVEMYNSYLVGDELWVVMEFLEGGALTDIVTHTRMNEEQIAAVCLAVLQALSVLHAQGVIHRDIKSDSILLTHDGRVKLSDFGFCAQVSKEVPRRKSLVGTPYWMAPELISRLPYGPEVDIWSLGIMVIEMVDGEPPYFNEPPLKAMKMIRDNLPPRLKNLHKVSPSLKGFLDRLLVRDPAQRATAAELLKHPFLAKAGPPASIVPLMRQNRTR
Sequence of Myosin light chain kinase, smooth muscle (Q15746 whole entry): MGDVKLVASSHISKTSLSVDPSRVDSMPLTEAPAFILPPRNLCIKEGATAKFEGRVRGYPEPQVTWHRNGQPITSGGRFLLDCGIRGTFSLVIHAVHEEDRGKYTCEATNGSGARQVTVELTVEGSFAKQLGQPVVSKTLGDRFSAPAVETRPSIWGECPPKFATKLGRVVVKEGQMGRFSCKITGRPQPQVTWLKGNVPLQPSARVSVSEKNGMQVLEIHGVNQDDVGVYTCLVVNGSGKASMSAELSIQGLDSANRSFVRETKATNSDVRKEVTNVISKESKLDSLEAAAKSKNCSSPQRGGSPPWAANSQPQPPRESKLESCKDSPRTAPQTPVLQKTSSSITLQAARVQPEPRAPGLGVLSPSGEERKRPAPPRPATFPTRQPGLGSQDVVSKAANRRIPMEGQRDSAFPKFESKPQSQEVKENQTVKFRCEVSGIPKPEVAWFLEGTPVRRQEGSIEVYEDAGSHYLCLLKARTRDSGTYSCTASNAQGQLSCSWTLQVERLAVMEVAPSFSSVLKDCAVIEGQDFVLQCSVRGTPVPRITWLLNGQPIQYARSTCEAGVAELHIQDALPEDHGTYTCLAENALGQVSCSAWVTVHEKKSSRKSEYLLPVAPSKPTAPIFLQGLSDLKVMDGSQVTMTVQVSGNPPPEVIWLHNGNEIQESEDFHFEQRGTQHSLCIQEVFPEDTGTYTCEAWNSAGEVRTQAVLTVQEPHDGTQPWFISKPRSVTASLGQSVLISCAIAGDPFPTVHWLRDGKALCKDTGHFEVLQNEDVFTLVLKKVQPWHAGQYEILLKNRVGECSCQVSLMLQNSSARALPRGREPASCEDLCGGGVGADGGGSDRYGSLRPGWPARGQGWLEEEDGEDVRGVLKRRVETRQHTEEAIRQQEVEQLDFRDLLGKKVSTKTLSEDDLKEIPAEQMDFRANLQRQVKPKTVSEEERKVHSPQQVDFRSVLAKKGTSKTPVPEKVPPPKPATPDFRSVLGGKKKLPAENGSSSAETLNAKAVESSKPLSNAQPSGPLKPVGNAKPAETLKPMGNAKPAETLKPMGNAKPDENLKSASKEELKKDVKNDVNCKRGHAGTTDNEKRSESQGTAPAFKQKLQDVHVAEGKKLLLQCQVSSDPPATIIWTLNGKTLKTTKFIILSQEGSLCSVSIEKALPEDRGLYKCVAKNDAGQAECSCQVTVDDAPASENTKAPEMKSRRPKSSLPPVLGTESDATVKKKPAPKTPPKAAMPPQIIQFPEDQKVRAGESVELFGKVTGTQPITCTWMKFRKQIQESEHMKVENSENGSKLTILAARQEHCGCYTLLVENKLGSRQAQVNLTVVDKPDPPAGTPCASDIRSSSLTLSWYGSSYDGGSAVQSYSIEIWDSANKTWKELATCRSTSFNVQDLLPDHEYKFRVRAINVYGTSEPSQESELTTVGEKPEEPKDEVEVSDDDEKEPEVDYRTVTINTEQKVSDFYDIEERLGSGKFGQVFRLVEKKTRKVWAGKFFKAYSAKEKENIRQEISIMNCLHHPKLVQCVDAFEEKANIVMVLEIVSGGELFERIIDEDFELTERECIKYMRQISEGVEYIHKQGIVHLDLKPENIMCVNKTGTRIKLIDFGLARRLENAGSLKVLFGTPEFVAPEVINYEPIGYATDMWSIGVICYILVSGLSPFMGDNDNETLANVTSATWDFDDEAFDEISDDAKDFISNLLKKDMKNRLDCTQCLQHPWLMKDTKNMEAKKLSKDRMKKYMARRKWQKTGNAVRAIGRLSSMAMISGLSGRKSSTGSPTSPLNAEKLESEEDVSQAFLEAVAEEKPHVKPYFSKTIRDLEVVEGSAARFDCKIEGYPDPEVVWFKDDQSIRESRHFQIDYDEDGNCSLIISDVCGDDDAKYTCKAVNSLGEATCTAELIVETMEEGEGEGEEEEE

IC50 [1] | Activity [2] | Activity [3] | Activity [4] | Activity [5] | Activity [6] | Activity [7] | Activity [8] | Activity [9] | Activity [10] | Activity [11] | Structure (SMILES)
25.1 µM | 70% | 72% | 75% | 78% | 86% | 89% | 94% | 96% | 99% | 100% | CN(C)CCCC(=O)Nc1ccc2c(C#N)cnc(Nc3cccc(Br)c3)c2c1
23.6 µM | 68% | 52% | 60% | 88% | 95% | 86% | 82% | 75% | 82% | 97% | CN(C)C/C=C/C(=O)Nc1ccc2c(C#N)cnc(Nc3cccc(Br)c3)c2c1
8.7 µM | 83% | 76% | 79% | 47% | 81% | 85% | 86% | 91% | 87% | 100% | CN1CCN(CCC(=O)Nc2ccc3c(C#N)cnc(Nc4cccc(Br)c4)c3c2)CC1
